Activity calls are given as the source filed them. The calls are words filed in the database; no cut-off is given here.
What was measured:
Plasmodium falciparum [1] = assay: Antimalarial activity against chloroquine-sensitive Plasmodium falciparum NF54; assay type: functional, organism-based
Plasmodium falciparum [2] = assay: Antimalarial activity against chloroquine-sensitive Plasmodium falciparum NF54 in mice (Mus musculus) by subcutaneous dose; assay type: functional; settings: NF54, sc
Method in brief: (§1)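 In mice, a single dose of 3, 10 or 30 mg/kg was given orally or subcutaneously. ED50 in mg/kg was derived from these doses following a published protocol.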

HeLa = assay: Antiproliferative activity against HeLa cell line; assay type: functional, cell-based; settings: Homo sapiens
Method in brief: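 HeLa human cervical cancer cells were tested in vitro with an XTT tetrazolium colorimetric proliferation assay, using a modified version of a reported protocol. IC50 was determined.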

Plasmodium falciparum [3] = assay: Antimalarial activity against chloroquine-sensitive Plasmodium falciparum NF54 in mice (Mus musculus) by peroral dose; assay type: functional; settings: NF54, po; method in brief: as §1
HOP-92 = assay: Antiproliferative activity against HOP92 cell line; assay type: functional, cell-based; settings: Homo sapiens
Method in brief: (§2)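 Growth inhibition was tested in vitro across the NCI Developmental Therapeutics Program 60-line human cancer panel at nanomolar to micromolar concentrations.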

BT-549 = assay: Antiproliferative activity against BT549 cell line; assay type: functional, cell-based; settings: Homo sapiens; method in brief: as §2
SK-MEL-5 = assay: Antiproliferative activity against SK-MEL-5 cell line; assay type: functional, cell-based; settings: Homo sapiens; method in brief: as §2

| Structure (SMILES) | IC50 (Plasmodium falciparum [1]) [nM] | ED50 (Plasmodium falciparum [2]) [mg/kg] | other results |
| --- | --- | --- | --- |
| CCOP(=O)(OCC)OCc1cc(C[C@H]2O[C@@H]3O[C@]4(C)CC[C@H]5[C@H](C)CC[C@@H]([C@H]2C)[C@@]35OO4)c(C[C@H]2O[C@@H]3O[C@]4(C)CC[C@H]5[C@H](C)CC[C@@H]([C@H]2C)[C@@]35OO4)cc1COP(=O)(OCC)OCC | 3 |  |  |
| C[C@H]1[C@@H](Cc2cc(C(=O)O)c(C(=O)O)cc2C[C@H]2O[C@@H]3O[C@]4(C)CC[C@H]5[C@H](C)CC[C@@H]([C@H]2C)[C@@]35OO4)O[C@@H]2O[C@]3(C)CC[C@H]4[C@H](C)CC[C@@H]1[C@@]24OO3 | 360 |  |  |
| C[C@@H]1CC[C@H]2[C@@H](C)C(=O)O[C@@H]3O[C@@]4(C)CC[C@@H]1[C@]32OO4 [ARTEMISININ] | 6.6 |  |  |
| C[C@H]1[C@@H](Cc2cc(CO)c(CO)cc2C[C@H]2O[C@@H]3O[C@]4(C)CC[C@H]5[C@H](C)CC[C@@H]([C@H]2C)[C@@]35OO4)O[C@@H]2O[C@]3(C)CC[C@H]4[C@H](C)CC[C@@H]1[C@@]24OO3 | 0.77 | 0.06 | IC50 (HeLa): 46.5 nM; ED50 (Plasmodium falciparum [3]): 2.6 mg/kg |
| C[C@H]1[C@@H](Cc2cc3c(cc2C[C@H]2O[C@@H]4O[C@]5(C)CC[C@H]6[C@H](C)CC[C@@H]([C@H]2C)[C@@]46OO5)COP(=O)(Oc2ccccc2)OC3)O[C@@H]2O[C@]3(C)CC[C@H]4[C@H](C)CC[C@@H]1[C@@]24OO3 (some centres not stated) | 3.7 |  |  |
| C=C(C[C@H]1O[C@@H]2O[C@]3(C)CC[C@H]4[C@H](C)CC[C@@H]([C@H]1C)[C@@]24OO3)C(=C)C[C@H]1O[C@@H]2O[C@]3(C)CC[C@H]4[C@H](C)CC[C@@H]([C@H]1C)[C@@]24OO3 | 2.9 |  |  |
| COC(=O)c1cc(C[C@H]2O[C@@H]3O[C@]4(C)CC[C@H]5[C@H](C)CC[C@@H]([C@H]2C)[C@@]35OO4)c(C[C@H]2O[C@@H]3O[C@]4(C)CC[C@H]5[C@H](C)CC[C@@H]([C@H]2C)[C@@]35OO4)cc1C(=O)OC | 1.6 | 0.71 | IC50 (HeLa): 500 nM; Activity (HOP-92): Active; Activity (BT-549): Active; Activity (SK-MEL-5): Active |
| C[C@H]1[C@H](OC(=O)CCC(=O)[O-])O[C@@H]2O[C@@]3(C)CC[C@H]4[C@H](C)CC[C@@H]1[C@@]24OO3.[Na+] [SODIUM ARESUNATE] |  | 2.2 | ED50 (Plasmodium falciparum [3]): 4 mg/kg |
